As a reminder, the inhibition is the drop in the measured response relative to a control, in per cent. For orientation: viability means a read-out of living cells in per cent, often relative to untreated cells.

We go through 30 compounds from PubChem BioAssay.

“And” between values parts separate entries of the source, which are not always exact repeats. Identical values can stand only once. The source made the active and inactive calls. Unless noted, no rule for the calls is given here.

The target of experiment [1] is Pantothenate synthetase (Mycobacterium tuberculosis (strain ATCC 25618 / H37Rv)) (UniProt P9WIL5). Kind of experiment: Coupled enzyme confirmation of inhibitors against recombinant Mtb PanC (AID 375).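 Also: 0% = full reaction with vehicle and 100% = no enzyme background.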 The following applies: coupled enzyme assay; at 10 µM, stronger effect = higher value.
A short description of experiment [2]: Her2 expression decrease, cell viability multiplex – SKBR3 breast tumor cells, AlphaScreen, ATP viability, primary screen (AID 461;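 active = Her2 level under about 52% in both replicate screens, with viability over 70% of control, limit read from the data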;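 as to Her2 level: lower value means less Her2 protein in the cells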;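 as to viability: percent of carrier control wells set as 100% viability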). The following applies: SKBR3 Her2 protein level, 18-24 h, measured here: SKBR3 viability, ATP luminescence, at 10 µM. On the technique in general: In Alpha technology, singlet oxygen from a donor bead excites a nearby acceptor bead.

Experiment [3] deals with Receptor tyrosine-protein kinase erbB-2 (Homo sapiens) (UniProt P04626). The experiment is described as above. To be noted: 18-24 h, at 10 µM, stronger effect = lower value.
The nature of experiment [4]: reduced viability of SK-BR-3 breast cancer cells – cell-based, 24 h, human, pilot screen (AID 572;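 active = viability at or below 10% of carrier control in both of two separate runs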;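 also: compound exposure lasted between 18 and 24 h rather than exactly 24 h; 100% = carrier-treated control wells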). To be noted: SK-BR-3 viability, CellTiter-Glo luminescence, at 10 µM, stronger effect = lower value.
The nature of experiment [5]: HUVEC growth inhibition – cell-based, human, primary screen (AID 575;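 active = viability at or below 30% in both replicate assays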;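 also: 100% = median of untreated cell wells with 0.1% DMSO on each plate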). The following applies: HUVEC proliferation, CellTiter-Glo luminescence, 72 h; at 10 µM; stronger effect = lower value. The essentials:
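System – primary HUVEC, no more than 12 passages · Medium – Low-serum (2% FBS) EBM, supplemented · Times – 72 h exposure, 37 °C, 5% CO2, 30 min RT equilibration · Measured by – luminescent ATP assay · Read-out – % viability relative to median vehicle-well signal on each plate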
(Cellular ATP, detected with luciferase, serves as a proxy for viable cell number.)

Experiment [6] is described as follows: H69AR cell proliferation blockers – human, duplicate replicates, primary screen (AID 580;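 active = viability at or under a set limit in both replicates, limit being median viability minus 3 SD, cut at about 48% in these data, passing the limit was not always enough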;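 also: 100% = mean luminescence of untreated wells and 0% = no signal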). The following applies: H69AR lung tumor cells viability, ATP luminescence, 72 h; at 10 µM; stronger effect = lower value.
Experiment [7] is described as follows: MRP1 drug-resistance reversers in H69AR cells – cell-based, doxorubicin co-treatment, pilot screen (AID 601;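 active = viability loss from added drug above about 55%, and viability with drug at most 40%, in both replicates, limit read from the data, passing the limit was not always enough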). The following applies: CellTiter-Glo, 72 h, at 10 µM; for differential viability (reversal): stronger effect = higher value.
The mark [8] stands for this setting: H69AR cells + 2 uM doxorubicin, measured here: viability with 2 uM doxorubicin, stronger effect = lower value.
[9] abbreviates: H69AR cells, compound alone cytotoxicity.

Sequence of Pantothenate synthetase (Mycobacterium tuberculosis (strain ATCC 25618 / H37Rv)) (P9WIL5 whole entry, looked up): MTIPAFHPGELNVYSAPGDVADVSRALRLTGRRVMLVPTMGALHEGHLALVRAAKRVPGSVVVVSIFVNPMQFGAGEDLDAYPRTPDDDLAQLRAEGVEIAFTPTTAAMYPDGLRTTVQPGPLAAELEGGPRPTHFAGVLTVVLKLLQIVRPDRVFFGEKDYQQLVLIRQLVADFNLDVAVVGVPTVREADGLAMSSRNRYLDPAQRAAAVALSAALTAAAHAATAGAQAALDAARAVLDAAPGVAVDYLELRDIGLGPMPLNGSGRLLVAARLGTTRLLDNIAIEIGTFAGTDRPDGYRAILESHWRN
Sequence of Receptor tyrosine-protein kinase erbB-2 (Homo sapiens) (P04626 whole entry, looked up): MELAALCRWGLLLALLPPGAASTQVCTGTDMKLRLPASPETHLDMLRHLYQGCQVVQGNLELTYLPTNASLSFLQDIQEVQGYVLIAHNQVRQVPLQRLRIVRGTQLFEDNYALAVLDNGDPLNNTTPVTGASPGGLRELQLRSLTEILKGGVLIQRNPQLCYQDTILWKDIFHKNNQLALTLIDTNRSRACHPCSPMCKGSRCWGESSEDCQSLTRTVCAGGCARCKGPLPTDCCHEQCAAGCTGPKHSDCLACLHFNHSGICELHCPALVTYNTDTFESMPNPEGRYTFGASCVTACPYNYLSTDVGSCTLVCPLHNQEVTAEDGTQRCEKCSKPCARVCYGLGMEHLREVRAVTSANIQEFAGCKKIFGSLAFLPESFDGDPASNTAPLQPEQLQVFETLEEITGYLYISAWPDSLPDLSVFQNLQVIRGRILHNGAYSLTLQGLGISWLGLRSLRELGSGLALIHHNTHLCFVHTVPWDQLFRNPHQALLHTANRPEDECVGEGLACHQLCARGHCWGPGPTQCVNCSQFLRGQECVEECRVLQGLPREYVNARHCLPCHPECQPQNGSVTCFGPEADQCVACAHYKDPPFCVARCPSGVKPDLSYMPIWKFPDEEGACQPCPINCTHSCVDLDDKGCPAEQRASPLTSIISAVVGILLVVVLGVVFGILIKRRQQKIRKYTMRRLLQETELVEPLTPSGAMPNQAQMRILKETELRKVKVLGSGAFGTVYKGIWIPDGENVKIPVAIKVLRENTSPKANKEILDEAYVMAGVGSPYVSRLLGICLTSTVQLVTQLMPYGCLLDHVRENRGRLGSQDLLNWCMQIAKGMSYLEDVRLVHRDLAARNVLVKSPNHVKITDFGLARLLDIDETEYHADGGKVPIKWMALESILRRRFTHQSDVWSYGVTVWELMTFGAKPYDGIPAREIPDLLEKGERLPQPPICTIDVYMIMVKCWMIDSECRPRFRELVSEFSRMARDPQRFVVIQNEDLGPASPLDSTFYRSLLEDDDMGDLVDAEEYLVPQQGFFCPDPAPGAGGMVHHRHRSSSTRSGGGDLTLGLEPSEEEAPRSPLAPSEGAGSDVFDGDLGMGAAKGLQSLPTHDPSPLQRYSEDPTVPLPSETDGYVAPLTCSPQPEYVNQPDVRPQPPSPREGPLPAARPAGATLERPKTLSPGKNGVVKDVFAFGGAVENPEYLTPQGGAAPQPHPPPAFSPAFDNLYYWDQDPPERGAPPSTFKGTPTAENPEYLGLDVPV

For `O=C(Nc1ccncc1)c1cncc(Br)c1`, the inhibition in experiment [1] is 0% (inactive).
Still for that read-out and setting: with `COC(=O)c1[nH]c2c(c1C)C(=O)CC(c1cccs1)C2` (stereo unspecified) the figure was 3% (inactive); with `CCOc1ccc(-c2nnn(CCC(=O)O)n2)cc1OC`, 0% (inactive).
As for `COc1ccc(OC)c(C(O)C(C)N)c1` (stereo unspecified), in experiment [1], the inhibition is 0% (inactive). Also, the viability in experiment [2] is 104%; in experiment [4] it was 104% (inactive); in experiment [5] it was 108% (inactive); in experiment [6], 98.1% (inactive); in experiment [7] (setting [8]), 105%; in experiment [7] (setting [9]), 98.1%. For the same compound, the Her2 level in experiment [3] is 118% (inactive). Besides, the differential viability (reversal) in experiment [7] (H69AR cells + 2 uM doxorubicin) is -7.17% (inactive).
`COc1ccc2[nH]cc(CCN(C)C)c2c1`: the inhibition in experiment [1] was 0% (inactive). Besides, the viability was 108% in experiment [2]; 108% (inactive) in experiment [4]; 86.3% (inactive) in experiment [5]; 108% (inactive) in experiment [6]; 99.5% in experiment [7] (setting [8]); 108% in experiment [7] (setting [9]). Besides, the Her2 level in experiment [3] is 126% (inactive). Also, the differential viability (reversal) in experiment [7] (H69AR cells + 2 uM doxorubicin) is 8.63% (inactive).
Consider `O=S(=O)(Nc1nc2ccccc2nc1NCc1ccco1)c1ccc(Cl)cc1`, for which, in experiment [1], the inhibition was 0% (inactive).
As to `COc1ccc2[nH]c(=O)c(CN(CCO)S(=O)(=O)c3ccc4c(c3)OCCO4)cc2c1`, the inhibition in experiment [1] is 0% (inactive).
Take `COc1ccc(OC)c(CNC(=O)COc2cc(=O)n(C)c3ccccc23)c1`: the inhibition in experiment [1] is 0% (inactive).
Take `CN1CCN(C(=O)OC2c3nccnc3C(=O)N2c2ccc(Cl)cn2)CC1` (stereo unspecified): in experiment [1], the inhibition is 8% (inactive). The viability in experiment [2] is 91.5%; in experiment [4], 91.5% (inactive); in experiment [5], 106% (inactive); in experiment [6], 94.1% (inactive); in experiment [7] (setting [8]), 98.1%; in experiment [7] (setting [9]), 94.1%. In addition, the Her2 level in experiment [3] is 108% (inactive). Also, the differential viability (reversal) in experiment [7] (H69AR cells + 2 uM doxorubicin) is -3.97% (inactive).
In the case of `O=C(CCCN1CCC2(CC1)C(=O)NCN2c1ccccc1)c1ccc(F)cc1`, in experiment [1], the inhibition was 1% (inactive). Besides, the viability was 98% in experiment [2]; 98% (inactive) in experiment [4]; 96.2% (inactive) in experiment [5]; 87.8% (inactive) in experiment [6]; 97% in experiment [7] (setting [8]); 87.8% in experiment [7] (setting [9]). Further, the Her2 level in experiment [3] is 65% (inactive). Moreover, in experiment [7] (H69AR cells + 2 uM doxorubicin), the differential viability (reversal) was -9.21% (inactive).
As to `CC[C@@H]1C(=O)OC[C@@H]1Cc1cncn1C`, the inhibition in experiment [1] is 0% (inactive). Moreover, the viability in experiment [2] is 94%; in experiment [4], 94% (inactive) and 104% (inactive); in experiment [5], 101% (inactive) and 91.9% (inactive); in experiment [6], 102% (inactive) and 96% (inactive); in experiment [7] (setting [8]), 89.8% and 98.8%; in experiment [7] (setting [9]) it was 102% and 96%. Further, the Her2 level in experiment [3] is 107% (inactive). Besides, the differential viability (reversal) in experiment [7] (H69AR cells + 2 uM doxorubicin) was 12.4% (inactive) and -2.8% (inactive).
On to `CCOC(=O)c1c(NC(=O)c2cccs2)sc(C)c1C`, for which the inhibition in experiment [1] was 0% (inactive).
For the compound `C[N+]1(C)[C@@H]2CC[C@H]1CC(OC(=O)C(CO)c1ccccc1)C2` (stereo partly specified), the inhibition in experiment [1] was 6% (inactive) and 13% (inactive). In addition, the viability was 97.5% and 140% in experiment [2]; 97.5% (inactive) and 140% (inactive) in experiment [4]; 103% (inactive) and 106% (inactive) in experiment [5]; 100% (inactive) and 112% (inactive) in experiment [6]; 95.6% and 104% in experiment [7] (setting [8]); 100% and 112% in experiment [7] (setting [9]). The Her2 level in experiment [3] is 100% (inactive) and 106% (inactive). The differential viability (reversal) in experiment [7] (H69AR cells + 2 uM doxorubicin) is 4.59% (inactive) and 7.77% (inactive).
`CCCCC(=O)NCCc1cc2c(C)ccc(C)c2[nH]c1=O`: the inhibition in experiment [1] is 0% (inactive).
For the compound `CC(=O)[C@H]1CC[C@H]2[C@@H]3CC[C@H]4C[C@H](O)CC[C@]4(C)[C@H]3C(=O)C[C@]12C`, the inhibition in experiment [1] is 0% (inactive). For the same compound, the viability was 112% in experiment [2]; 112% (inactive) in experiment [4]; 118% (inactive) in experiment [5]; 104% (inactive) in experiment [6]; 92% in experiment [7] (setting [8]); 104% in experiment [7] (setting [9]). In addition, the Her2 level in experiment [3] was 108% (inactive). Moreover, the differential viability (reversal) in experiment [7] (H69AR cells + 2 uM doxorubicin) was 12.1% (inactive).
For `Cc1ccc(-n2ncc3c(=O)n(CC(=O)N4CCCc5ccccc54)cnc32)cc1C`, the inhibition in experiment [1] is 4% (inactive).
Same read-out and setting: with `Cc1ccc(C)c2[nH]c(=O)c(CN(CCN3CCCC3)C(=O)Nc3cccc(Cl)c3)cc12` the figure was 0% (inactive).
Still for that read-out and setting: with `COc1cc(NC(=O)c2cc(OC)c(OC)c(OC)c2)c(OC)cc1NC(=O)CN1CCCCC1` the figure was 1% (inactive).
The same measure, in the same setting: with `Cc1ccc(-n2nc(C)c3cc(C(=O)O)sc32)cc1` the figure was 0% (inactive); with `Cc1cccc(-c2nnn(CC/C(N)=N/O)n2)c1`, 3% (inactive).
As for `CCCCn1c(CN(C)Cc2ccccc2)nc2c1c(=O)n(C)c(=O)n2C`, in experiment [1], the inhibition was 0% (inactive).
Same read-out and setting: with `Cc1ccc(NC(=O)COC(=O)c2ccn(C)n2)cc1` the figure was 0% (inactive); with `O=C1NC(Nc2ccccn2)(C(F)(F)F)C(=O)N1c1ccc(F)cc1` (stereo unspecified), 0% (inactive).
Consider `COC(=O)c1cc2ccsc2n1CC(=O)N(C)c1ccccc1`, for which, in experiment [1], the inhibition is 10% (inactive).
The same measure, in the same setting: in the case of `O=C(O)CCNc1ccc2c(c1)OCCO2` it was 0% (inactive); in that of `O=C(CCCCn1c(=O)c2ccccc2n(Cc2ccc(Cl)cc2)c1=O)NCc1ccco1`, 0% (inactive); in that of `CCOC(=O)C1=C(N)OC2=C(C(=O)CC(C)(C)C2)C1c1ccoc1` (stereo unspecified), 0% (inactive).
On the same count and under the same terms, in the case of `O=S(=O)(Nc1ccn(-c2ccccc2)n1)c1ccc(Br)cc1` it was 0% (inactive); in that of `COc1ccc(Cl)cc1NC(=O)CSc1nncn1-c1cccnc1`, 9% (inactive).
As for `CCN1CCN(C(=O)N[C@@H](C(=O)N[C@@H]2C(=O)N3[C@@H]2SC(C)(C)[C@@H]3C(=O)O)c2ccccc2)C(=O)C1=O`, in experiment [1], the inhibition is 2% (inactive).
